# Measurements reported in ChEMBL document CHEMBL1134287, “Design and pharmacological activity of phosphinic acid based NAALADase inhibitors” (J Med Chem, 2001).
# Molecular target: Glutamate carboxypeptidase 2 (Rattus norvegicus, UniProt P70627)
# Experiment: Inhibitory concentration against rat brain NAALADase (Folate hydrolase)
# Method in brief: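 IC50 values were determined by a method described elsewhere, from two to four independent determinations each. The values refer to racemic material.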
# Chain of Glutamate carboxypeptidase 2 (P70627 whole entry): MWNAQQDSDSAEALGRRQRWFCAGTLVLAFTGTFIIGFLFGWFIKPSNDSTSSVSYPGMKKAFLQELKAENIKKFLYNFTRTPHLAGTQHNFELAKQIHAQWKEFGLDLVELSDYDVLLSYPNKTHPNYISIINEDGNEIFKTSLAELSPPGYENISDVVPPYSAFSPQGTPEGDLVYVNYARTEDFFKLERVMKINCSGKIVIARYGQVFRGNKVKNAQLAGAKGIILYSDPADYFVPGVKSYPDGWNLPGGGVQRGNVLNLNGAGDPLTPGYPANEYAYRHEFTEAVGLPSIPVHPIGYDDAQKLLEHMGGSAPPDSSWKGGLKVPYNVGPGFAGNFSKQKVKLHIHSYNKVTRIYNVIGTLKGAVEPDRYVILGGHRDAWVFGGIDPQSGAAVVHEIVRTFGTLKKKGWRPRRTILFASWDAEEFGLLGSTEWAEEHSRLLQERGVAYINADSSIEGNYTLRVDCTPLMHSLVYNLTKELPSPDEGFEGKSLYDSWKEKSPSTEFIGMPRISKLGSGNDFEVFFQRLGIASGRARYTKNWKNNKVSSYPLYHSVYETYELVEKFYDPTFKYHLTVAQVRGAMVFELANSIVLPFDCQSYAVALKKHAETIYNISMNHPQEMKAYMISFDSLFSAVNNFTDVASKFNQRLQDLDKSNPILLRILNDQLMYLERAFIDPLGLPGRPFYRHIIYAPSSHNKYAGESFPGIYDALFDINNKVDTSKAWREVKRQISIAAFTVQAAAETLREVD
row,SMILES,IC50
1,O=C(O)CCC(CP(=O)(O)C(O)c1cccc(F)c1)C(=O)O (stereo not given),16 nM
2,O=C(O)CC(CP(=O)(O)O)C(=O)O (stereo not given),2200 nM
3,CC(CP(=O)(O)CC(CCC(=O)O)C(=O)O)C(=O)OCc1ccccc1 (stereo not given),95 nM
4,O=C(O)CCC(CP(=O)(O)C(O)c1ccncc1)C(=O)O (stereo not given),10 nM
5,O=C(O)CCC(CP(=O)(O)CC(CCC(=O)O)C(=O)O)C(=O)O (stereo not given),0.5 nM
6,O=C(O)CCC(CP(=O)(O)CCc1ccccc1)C(=O)O (stereo not given),149 nM
7,O=C(O)C(Cc1cccc(O)c1)CP(=O)(O)O (stereo not given),508 nM
8,O=C(O)CCCC(CP(=O)(O)O)C(=O)O (stereo not given),185 nM
9,N#CCCC(CP(=O)(O)O)C(=O)O (stereo not given),335 nM
10,O=C(O)CCC(CP(=O)(O)Cc1ccccc1F)C(=O)O (stereo not given),156 nM
11,O=C(O)CCC(CP(=O)(O)Cc1cc(F)cc(F)c1)C(=O)O (stereo not given),49 nM
12,CCCP(=O)(O)CC(CCC(=O)O)C(=O)O (stereo not given),360 nM
13,O=C(O)C(CCC1N=NN=N1)CP(=O)(O)O (stereo not given),175 nM

# Further compounds by falling IC50, results first:
row,IC50,SMILES
1,2930 nM,O=C(O)CCC(CP(=O)(O)c1ccccc1)C(=O)O (stereo not given)
2,548 nM,O=C(O)C(Cc1ccccc1)CP(=O)(O)O (stereo not given)
3,199 nM,O=C(O)C(CCc1ccccc1)CP(=O)(O)O (stereo not given)
4,143 nM,Nc1cccc(CP(=O)(O)CC(CCC(=O)O)C(=O)O)c1 (stereo not given)
5,82 nM,O=C(O)CCC(CP(=O)(O)Cc1c(F)c(F)c(F)c(F)c1F)C(=O)O (stereo not given)
6,68 nM,Cc1ccc(CP(=O)(O)CC(CCC(=O)O)C(=O)O)cc1 (stereo not given)
7,59 nM,O=C(O)CCC(CP(=O)(O)CNCc1ccccc1)C(=O)O (stereo not given)
8,55 nM,O=C(O)CCC(CP(=O)(O)Cc1cc(C(F)(F)F)cc(C(F)(F)F)c1)C(=O)O (stereo not given)
9,53 nM,O=C(O)CCC(CP(=O)(O)Cc1ccccc1)C(=O)O (stereo not given)
10,3 nM,COc1ccc(NCP(=O)(O)CC(CCC(=O)O)C(=O)O)cc1 (stereo not given)
11,2 nM,O=C(O)CCC(CP(=O)(O)CC(Cc1ccccc1)C(=O)O)C(=O)O (stereo not given)
12,1.5 nM,CC(CP(=O)(O)CC(CCC(=O)O)C(=O)O)C(=O)O (stereo not given)
